The target of test [1] is Protein arginine N-methyltransferase 3 (Homo sapiens) (UniProt O60678). Description: Inhibition of recombinant PRMT3 using glycine- and arginine-rich motif as substrate at 50 uM and [3H]-SAM after 90 mins by scintillation counting. The essentials:
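Recombinant PRMT3 was incubated with GAR-motif substrate and [³H]SAM (0.42 μM) in PBS pH 7.4 with compound at 50 μM for 90 min at 30 °C.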

For test [2], the target named is T1, Histone-arginine methyltransferase CARM1 (Homo sapiens) (UniProt Q86X55).
T1 sequence (whole entry): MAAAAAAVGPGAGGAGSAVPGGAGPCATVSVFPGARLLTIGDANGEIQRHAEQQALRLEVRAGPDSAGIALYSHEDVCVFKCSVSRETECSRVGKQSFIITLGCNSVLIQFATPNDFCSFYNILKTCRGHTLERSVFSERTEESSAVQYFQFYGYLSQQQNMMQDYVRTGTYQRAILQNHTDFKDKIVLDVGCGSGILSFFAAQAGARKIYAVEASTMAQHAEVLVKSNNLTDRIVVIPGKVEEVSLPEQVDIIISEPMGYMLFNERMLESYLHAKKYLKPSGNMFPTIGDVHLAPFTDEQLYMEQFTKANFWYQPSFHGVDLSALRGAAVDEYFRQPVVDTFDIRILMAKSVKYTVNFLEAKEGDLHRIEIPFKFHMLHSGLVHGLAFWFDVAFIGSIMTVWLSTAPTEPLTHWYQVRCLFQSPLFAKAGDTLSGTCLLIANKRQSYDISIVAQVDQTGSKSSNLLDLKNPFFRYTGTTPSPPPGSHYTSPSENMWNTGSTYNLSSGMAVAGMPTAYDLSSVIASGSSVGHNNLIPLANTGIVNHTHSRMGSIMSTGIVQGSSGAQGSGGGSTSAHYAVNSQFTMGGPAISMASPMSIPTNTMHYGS
Description: Activation of recombinant CARM1 using histone H3 as substrate and [3H]-SAM after 90 mins by scintillation counting. The essentials:
(§1)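 Recombinant CARM1 (0.2 μg) was incubated with histone H3 (1.1 μM) and [³H]SAM (0.42 μM) in PBS pH 7.4 with compound (50 μM) for 90 min at 30 °C. Methylation was measured by scintillation counting. Activity is expressed as % relative to DMSO, as the mean of at least two separate experiments.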

Test [3] deals with T1, Histone-arginine methyltransferase CARM1 (Homo sapiens). The experiment in a line: Activation of recombinant CARM1 using histone H3 as substrate and [3H]-SAM at 50 uM after 90 mins by scintillation counting. The method, boiled down:
as §1

Test [4] deals with Protein arginine N-methyltransferase 1 (Homo sapiens) (UniProt Q99873). Description: Inhibition of human recombinant GST-PRMT1 expressed Escherichia coli BL21 using Npl3p substrate as substrate and [3H]-SAM at 50 uM after 90 mins by scintillation counting. The essentials: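 Human recombinant PRMT1 was incubated with Npl3p substrate and [³H]SAM (0.42 μM) in PBS pH 7.4 with compound at 50 μM for 90 min at 30 °C. Percent inhibition was determined.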

For test [5], the target named is T1, Histone-arginine methyltransferase CARM1 (Homo sapiens). Description: Activation of recombinant CARM1 using PABP1 as substrate and [3H]-SAM at 50 uM after 90 mins by scintillation counting. The method, boiled down:
(§2)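 Recombinant CARM1 (0.2 μg) was incubated with PABP1 substrate and [³H]SAM (0.42 μM) in PBS pH 7.4 for 90 min at 30 °C. Compound was tested at 50 μM, or at 3–100 μM for concentration series. Bands were Ponceau-stained, excised and counted by liquid scintillation. Activity is given as % of DMSO control; no-SAM reactions served as negative control; at least two experiments.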

Test [6] addresses T2, Histone-lysine N-methyltransferase SETD7 (Homo sapiens) (UniProt Q8WTS6).
T2 sequence (whole entry): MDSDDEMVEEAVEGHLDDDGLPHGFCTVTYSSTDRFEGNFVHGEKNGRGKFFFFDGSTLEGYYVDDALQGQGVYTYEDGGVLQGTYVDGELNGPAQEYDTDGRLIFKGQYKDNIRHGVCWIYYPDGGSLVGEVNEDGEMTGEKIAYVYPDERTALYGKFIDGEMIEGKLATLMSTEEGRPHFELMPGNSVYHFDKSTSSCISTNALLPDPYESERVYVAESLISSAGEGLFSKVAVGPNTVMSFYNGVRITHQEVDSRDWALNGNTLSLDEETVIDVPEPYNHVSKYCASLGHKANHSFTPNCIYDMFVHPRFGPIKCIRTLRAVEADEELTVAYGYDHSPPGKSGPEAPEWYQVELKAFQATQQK
The experiment in a line: Inhibition of recombinant SET7 using histone H3 as substrate at 50 uM and [3H]-SAM after 90 mins by scintillation counting.

For test [7], the target named is Protein arginine N-methyltransferase 6 (Homo sapiens) (UniProt Q96LA8). The experiment in a line: Inhibition of recombinant PRMT6 using histone H3 as substrate at 50 uM and [3H]-SAM after 90 mins by scintillation counting.
For test [8], the target named is T1, Histone-arginine methyltransferase CARM1 (Homo sapiens). The experiment in a line: Activation of recombinant CARM1 using PABP1 as substrate and [3H]-SAM after 90 mins by scintillation counting. The essentials:
as §2

The target is the same in test [9]. The experiment in a line: Activation of recombinant CARM1 expressed in HEK293 cells co-expressing 3XFLAG-tagged PABP1 assessed as arginine methylation of PABP1 at 50 uM after 24 hrs. The test is classed as cell-based. The essentials: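 Flp-In T-Rex HEK293 cells stably carrying Tet-inducible 3XFLAG-PABP1 were kept in DMEM/10% FBS with blasticidin and hygromycin. They were plated at 1 × 10⁵ cells/mL and the medium was changed after 12 h. Cells then got compound with or without tetracycline (1 μg/mL) for 24 h. RIPA lysates were immunoblotted with anti-methyl-PABP1 and anti-FLAG. Band densities were compared to DMSO control.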

For test [10] the target is unchanged. The experiment in a line: Inhibition of recombinant CARM1 using histone H3 as substrate at 50 uM and [3H]-SAM after 90 mins by scintillation counting. The method, boiled down: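 Recombinant CARM1 (0.2 μg) incubated with histone H3 substrate (0.5 μg; H3 1.1 μM) and [3H]SAM (0.42 μM) in PBS pH 7.4 with 50 μM compound, 90 min, 30 °C. Bands Ponceau-stained, excised, scintillation counted; activity expressed as percent of DMSO control. Means of at least two separate experiments, SD in percentage points.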

Activity calls are given as the source filed them. No cut-off for these calls is given here.

Chain of Protein arginine N-methyltransferase 1 (Homo sapiens) (Q99873 whole entry, looked up): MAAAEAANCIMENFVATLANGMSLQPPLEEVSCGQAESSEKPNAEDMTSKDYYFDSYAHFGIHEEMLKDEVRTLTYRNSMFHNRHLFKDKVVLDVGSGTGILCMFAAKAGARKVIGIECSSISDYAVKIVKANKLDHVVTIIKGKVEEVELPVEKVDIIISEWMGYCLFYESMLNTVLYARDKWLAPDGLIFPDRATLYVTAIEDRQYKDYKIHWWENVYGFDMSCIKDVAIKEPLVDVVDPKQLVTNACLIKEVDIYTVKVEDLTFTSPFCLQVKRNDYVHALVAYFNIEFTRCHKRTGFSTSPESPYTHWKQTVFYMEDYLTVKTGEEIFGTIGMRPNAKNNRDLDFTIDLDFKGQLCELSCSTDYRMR
Chain of Protein arginine N-methyltransferase 6 (Homo sapiens) (Q96LA8 whole entry, looked up): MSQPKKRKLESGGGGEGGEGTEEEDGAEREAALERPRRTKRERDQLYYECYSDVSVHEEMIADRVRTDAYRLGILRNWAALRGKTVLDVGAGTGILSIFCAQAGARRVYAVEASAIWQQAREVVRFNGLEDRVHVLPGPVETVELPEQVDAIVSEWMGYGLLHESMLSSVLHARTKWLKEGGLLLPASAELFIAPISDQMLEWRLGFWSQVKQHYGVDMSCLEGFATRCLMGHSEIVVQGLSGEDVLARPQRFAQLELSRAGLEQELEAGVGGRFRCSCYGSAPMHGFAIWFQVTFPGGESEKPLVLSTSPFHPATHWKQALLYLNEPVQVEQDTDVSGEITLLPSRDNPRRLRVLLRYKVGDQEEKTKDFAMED
Chain of Protein arginine N-methyltransferase 3 (Homo sapiens) (O60678 2-531 limits assumed): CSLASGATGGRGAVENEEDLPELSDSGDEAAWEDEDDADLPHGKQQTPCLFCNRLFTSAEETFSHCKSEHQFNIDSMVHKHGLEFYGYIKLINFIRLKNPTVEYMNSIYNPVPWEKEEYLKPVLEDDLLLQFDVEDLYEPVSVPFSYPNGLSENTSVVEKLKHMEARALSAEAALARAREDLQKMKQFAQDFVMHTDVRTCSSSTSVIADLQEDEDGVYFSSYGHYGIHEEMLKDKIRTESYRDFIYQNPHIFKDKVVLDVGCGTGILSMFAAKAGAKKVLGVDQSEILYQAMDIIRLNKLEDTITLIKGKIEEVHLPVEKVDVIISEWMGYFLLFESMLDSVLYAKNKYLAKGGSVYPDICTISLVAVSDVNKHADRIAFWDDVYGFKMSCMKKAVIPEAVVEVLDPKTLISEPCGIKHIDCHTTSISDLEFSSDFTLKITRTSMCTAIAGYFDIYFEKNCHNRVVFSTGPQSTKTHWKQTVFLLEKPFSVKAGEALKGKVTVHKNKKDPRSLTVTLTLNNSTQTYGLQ

In the case of `CCOC(=O)c1cc2cc(NC(=O)CNC(=O)Nc3ccc([N+](=O)[O-])cc3)ccc2[nH]1`, the inhibition – broadly, the relative decrease from the control value, in per cent – in test [1] turned out to be 54.7%; in test [6], 10.2%; in test [7] it was 19.3%. The Activity result is “Dose-dependent effect” in test [2], 176% in [3], 299% in [5] and “Dose-dependent effect” in test [8]. Further, the inhibition result in [4] was “inactive”.

Regarding `O=C(CNC(=O)Nc1ccc([N+](=O)[O-])cc1)Nc1ccc2[nH]c(C(=O)O)cc2c1`, the values for the Activity in [3] and in [5] were 142% and 85.3%, respectively. The inhibition entry in [4] was “inactive”.

As to `CCOC(=O)c1cc2cc(NC(=O)CNC(=O)Nc3ccc(OC)cc3)ccc2[nH]1`, the Activity in test [3] turned out to be 183%; in test [5], 74.7%. Moreover, the inhibition entry in test [4] was “inactive”.

Consider `Cc1ccc(NC(=O)NCC(=O)Nc2ccc3[nH]cc(C(=O)O)c3c2)cc1`, for which the inhibition entry in [4] is “inactive”.

Regarding `O=C(CNC(=O)Nc1ccc([N+](=O)[O-])cc1)Nc1ccc2[nH]cc(C(=O)O)c2c1`, the inhibition result in test [4] is “inactive”.

Consider `CN(C)c1ccc(NC(=O)NCC(=O)Nc2ccc3[nH]c(C(=O)O)cc3c2)cc1`, for which the values for the Activity in test [3] and in [5] were 48.3% and 135%, respectively. In addition, the inhibition result in [4] was “inactive”.

Take `CN(C)c1ccc(NC(=O)NCC(=O)Nc2ccc3[nH]cc(C(=O)O)c3c2)cc1`: the inhibition entry in [4] is “inactive”.

`COC(=O)c1c[nH]c2ccc(NC(=O)CNC(=O)Nc3ccccc3)cc12`: the Activity in [3] was determined as 74.7%; in test [5], 26.5%. In addition, the inhibition result in [4] is “inactive”.

`COC(=O)c1c[nH]c2ccc(NC(=O)CNC(=O)Nc3ccc(OC)cc3)cc12`: the Activity in test [3] amounted to 62.7%; in test [5], 28.2%. Besides, the inhibition result in [4] was “inactive”.

As to `N#Cc1ccc(NC(=O)NCC(=O)Nc2ccc3[nH]c(C(=O)O)cc3c2)cc1`, the figures for the Activity in test [3] and in [5] were 143% and 81.2%, respectively. For the same compound, the inhibition result in test [4] was “inactive”.

Consider `COc1ccc(NC(=O)NCC(=O)Nc2ccc3[nH]cc(C(=O)O)c3c2)cc1`, for which the inhibition entry in test [4] was “inactive”.

On to `CCOC(=O)c1cc2cc(NC(=O)CNC(=O)Nc3ccc(N(C)C)cc3)ccc2[nH]1`, for which the Activity in test [3] was 102%; in [5], 70.6%. The inhibition entry in test [4] is “inactive”.

Turning to `COC(=O)c1c[nH]c2ccc(NC(=O)CNC(=O)Nc3ccc(C)cc3)cc12`, the figures for the Activity in test [3] and in test [5] were 39.7% and 4.7%, respectively. Further, in [4], the inhibition entry was “inactive”.

`N#Cc1ccc(NC(=O)NCC(=O)Nc2ccc3[nH]cc(C(=O)O)c3c2)cc1`: the inhibition entry in test [4] is “inactive”.

As for `O=C(Nc1ccc2cc(C(=O)O)cc(O)c2c1)Nc1ccc2cc(C(=O)O)cc(O)c2c1`, in test [3], the Activity was 83.1%.

For `O=C(CNC(=O)Nc1ccccc1)Nc1ccc2[nH]cc(C(=O)O)c2c1`, the inhibition result in test [4] is “inactive”.

Take `COC(=O)c1c[nH]c2ccc(NC(=O)CNC(=O)Nc3ccc(C#N)cc3)cc12`: the Activity in [3] came to 135%; in test [5], 38.8%. Moreover, the inhibition result in test [4] was “inactive”.

Take `Cc1ccc(NC(=O)NCC(=O)Nc2ccc3[nH]c(C(=O)O)cc3c2)cc1`: the Activity in test [3] came out at 111%; in test [5] it was 149%. The inhibition entry in test [4] was “inactive”.

As for `CCOC(=O)c1cc2cc(NC(=O)CNC(=O)Nc3ccc(C)cc3)ccc2[nH]1`, the Activity came to 127% in test [3] and 382% in [5]. For the same compound, the inhibition result in [4] is “inactive”. The result in [9] was Active.

With `CCOC(=O)c1cc2cc(NC(=O)CNC(=O)Nc3ccccc3)ccc2[nH]1`, the Activity turned out to be 134% in test [3] and 10.5% in [5]. Further, the inhibition entry in [4] is “inactive”.

For the compound `COc1ccc(NC(=O)NCC(=O)Nc2ccc3[nH]c(C(=O)O)cc3c2)cc1`, the Activity in [3] turned out to be 211%; in test [5], 96.3%. The inhibition entry in test [4] is “inactive”.

With `O=C(CNC(=O)Nc1ccccc1)Nc1ccc2[nH]c(C(=O)O)cc2c1`, the Activity in test [3] came to 167%; in test [5] it was 172%. Moreover, the inhibition result in test [4] was “inactive”.

Regarding `O=C(Nc1ccc2c(O)cc(S(=O)(=O)O)cc2c1)Nc1ccc2c(O)cc(S(=O)(=O)O)cc2c1`, the inhibition was 101% in test [1], 34.3% in test [6], 40.7% in test [7] and 74.8% in test [10]. Besides, in test [3], the Activity is 74%.

With `CCOC(=O)c1cc2cc(NC(=O)CNC(=O)Nc3ccc(C#N)cc3)ccc2[nH]1`, the Activity came to 115% in test [3] and 358% in test [5]. Moreover, the inhibition result in test [4] is “inactive”. In test [9], the result was Active.

Take `COC(=O)c1c[nH]c2ccc(NC(=O)CNC(=O)Nc3ccc(N(C)C)cc3)cc12`: the Activity in test [3] amounted to 125%; in test [5], 7.6%. Further, the inhibition result in [4] was “inactive”.

On to `COC(=O)c1c[nH]c2ccc(NC(=O)CNC(=O)Nc3ccc([N+](=O)[O-])cc3)cc12`, for which the Activity turned out to be 134% in test [3] and 115% in test [5]. For the same compound, the inhibition result in [4] is “inactive”.
